ChEMBL document CHEMBL1131231, “New azole antifungals. 2. Synthesis and antifungal activity of heterocyclecarboxamide derivatives of 3-amino-2-aryl-1-azolyl-2-butanol” (1998)
Values after ≈ are worked out from the molar mass of the structure shown.

How the values were obtained:
Assay type in all cases: functional
Candida albicans [1] = experiment: In vivo antifungal activity against murine candidosis model after peroral administration with 1 mg/kg at various time intervals. (percent protection for 100% mortality with fluconazole-treated group.); details: route oral
How it was run: (§1)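 Male mice, groups of 10, infected iv with 0.2 mL Candida albicans at (2–8) × 10⁷ cfu/mL. Oral suspension in 1% Tween + 0.2% carboxymethylcellulose in water, given 1, 4 and 24 h post-infection; vehicle controls and a fluconazole group at the same dose. Survival scored on days 1, 2, 3, 5, 7, 9, reported as % surviving on the day untreated, or fluconazole-treated, mortality reached 100%.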

Candida albicans [2] = experiment: In vivo antifungal activity against murine candidosis model after peroral administration with 1 mg/kg at various time intervals. (percent protection for 100% mortality with untreated group); details: route oral; how it was run: as §1
[3] = The compound was tested in vitro for antifungal activity against 10 yeasts.
How it was run: (§2)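 Agar dilution on Kimmig's agar with 0.5% glycerol; ATCC or clinical isolates, inocula at 10⁵ cfu/mL. Drugs from 800 μg/mL stock in 50% ethanol, 2-fold serial dilutions 80 to 0.03 μg/mL in plates. Incubated 25 °C, 48 h for yeasts, 120 h for filamentous fungi. Value is geometric mean of MICs (μg/mL); >80 taken as 160, ≤0.03 as 0.03.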

[4] = The compound was tested in vitro for antifungal activity against 6 filamentous fungi.; how it was run: as §2
Candida albicans [5] = experiment: In vivo antifungal activity against murine candidosis model after peroral administration with 0.5 mg/kg at various time intervals. (percent protection for 100% mortality with untreated group); details: route oral; how it was run: as §1
Candida albicans [6] = experiment: In vivo antifungal activity against murine candidosis model after peroral administration with 0.5 mg/kg at various time intervals. (percent protection for 100% mortality with fluconazole-treated group.); details: route oral; how it was run: as §1

Row | SMILES | Protection (Candida albicans [1]) [%] | Protection (Candida albicans [2]) [%] | MIC [3] [µg/mL] | MIC [4] [µg/mL] | Protection (Candida albicans [5]) [%] | Protection (Candida albicans [6]) [%]
1 | Cc1c(C(=O)N[C@H](C)[C@](O)(Cn2cncn2)c2ccc(F)cc2F)cnn1-c1ccc(OC(F)(F)F)cc1 | 80 | 100 | 2.6 (≈ 4.85 µM) | 5.6 (≈ 10.4 µM) |  | 
2 | Cc1c(C(=O)N[C@H](C)[C@](O)(Cn2cncn2)c2ccc(F)cc2F)cnn1-c1ccc(Br)cc1 | 50 | 100 | 2 (≈ 3.76 µM) | 13 (≈ 24.5 µM) |  | 
3 | C[C@@H](n1cnc2cc(-c3ccc(C(N)=O)cc3)sc2c1=O)[C@](O)(Cn1cncn1)c1ccc(F)cc1F | 20 | 100 | 1.3 (≈ 2.49 µM) | 45 (≈ 86.1 µM) |  | 
4 | CCCc1c(C(=O)N[C@H](C)[C@](O)(Cn2cncn2)c2ccc(F)cc2F)cnn1-c1ccc(Cl)cc1 | 0 | 100 | 1.9 (≈ 3.69 µM) | 36 (≈ 69.9 µM) |  | 
5 | Cc1c(C(=O)N[C@H](C)[C@](O)(Cn2cncn2)c2ccc(F)cc2F)cnn1-c1c(Cl)cccc1Cl | 0 | 0 | 21 (≈ 40.3 µM) | > 80 |  | 
6 | Cc1c(C(=O)N[C@H](C)[C@](O)(Cn2cncn2)c2ccc(F)cc2F)cnc2cc(-c3ccc(Cl)cc3)nn12 | 0 | 100 | 1.4 (≈ 2.6 µM) | 6.3 (≈ 11.7 µM) |  | 
7 | C[C@@H](n1cnc2cc(-c3ccc(C(=N)NO)cc3)sc2c1=O)[C@](O)(Cn1cncn1)c1ccc(F)cc1F | 0 | 90 | 2.4 (≈ 4.46 µM) | > 80 |  | 
8 | C[C@@H](NC(=O)c1cnn(-c2ccc(Cl)cc2)c1C(C)(C)C)[C@](O)(Cn1cncn1)c1ccc(F)cc1F | 0 | 0 | 4.6 (≈ 8.7 µM) | > 80 |  | 
9 | C[C@@H](n1cnc2cc(-c3ccc(C4=NCCO4)cc3)sc2c1=O)[C@](O)(Cn1cncn1)c1ccc(F)cc1F | 20 | 100 | 1.9 (≈ 3.46 µM) | > 80 |  | 
10 | C[C@@H](NC(=O)c1cnn(-c2ccc(C(F)(F)F)cc2)c1C(F)(F)F)[C@](O)(Cn1cncn1)c1ccc(F)cc1F | 0 | 60 | 1.8 (≈ 3.13 µM) | 13 (≈ 22.6 µM) |  | 
11 | Cc1c(C(=O)N[C@H](C)[C@](O)(Cn2cncn2)c2ccc(F)cc2F)cnn1-c1cccc(C(F)(F)F)c1 | 0 | 100 | 4.6 (≈ 8.84 µM) | 20 (≈ 38.4 µM) |  | 
12 | C[C@@H](n1cnc2cc(-c3ccc(C(=N)NC#N)cc3)sc2c1=O)[C@](O)(Cn1cncn1)c1ccc(F)cc1F | <20 | 100 | 2.7 (≈ 4.94 µM) | 80 (≈ 146 µM) |  | 
13 | Cc1c(C(=O)N[C@H](C)[C@](O)(Cn2cncn2)c2ccc(F)cc2F)cnn1-c1cc(Cl)cc(Cl)c1 | 0 | 20 | 19 (≈ 36.4 µM) | > 80 |  | 
14 | C[C@@H](n1cnc2cc(-c3ccc(F)cc3)sc2c1=O)[C@](O)(Cn1cncn1)c1ccc(F)cc1F | 100 | 100 | 0.4 (≈ 0.804 µM) | 2.2 (≈ 4.42 µM) |  | 
15 | Cc1c(C(=O)N[C@H](C)[C@](O)(Cn2cncn2)c2ccc(F)cc2F)cnn1-c1ccc(Cl)cc1 | 60 | 80 | 1.8 (≈ 3.7 µM) | 16 (≈ 32.9 µM) |  | 
16 | Cc1cc2ncc(C(=O)N[C@H](C)[C@](O)(Cn3cncn3)c3ccc(F)cc3F)c(C)n2n1 | 0 | 20 | 70 (≈ 159 µM) | > 80 |  | 
17 | C[C@@H](n1cnc2cc(-c3ccc(S(C)(=O)=O)cc3)sc2c1=O)[C@](O)(Cn1cncn1)c1ccc(F)cc1F | 0 | 40 | 2.3 (≈ 4.12 µM) | > 80 |  | 

Row | SMILES | Protection (Candida albicans [1]) [%] | Protection (Candida albicans [2]) [%] | MIC [3] [µg/mL] | MIC [4] [µg/mL] | Protection (Candida albicans [5]) [%] | Protection (Candida albicans [6]) [%]
18 | C[C@@H](NC(=O)c1cnn(-c2ccc(Cl)cc2)c1C1CC1)[C@](O)(Cn1cncn1)c1ccc(F)cc1F | 0 | 100 | 1.8 (≈ 3.51 µM) | > 80 |  | 
19 | CC(=O)ONC(=N)c1ccc(-c2cc3ncn([C@H](C)[C@](O)(Cn4cncn4)c4ccc(F)cc4F)c(=O)c3s2)cc1 | 0 | 60 | 3.7 (≈ 6.38 µM) | 36 (≈ 62.1 µM) |  | 
20 | C[C@@H](NC(=O)c1cnn(-c2ccc(Cl)cc2)c1)[C@](O)(Cn1cncn1)c1ccc(F)cc1F | 50 | 100 | 1.9 (≈ 4.02 µM) | > 80 |  | 
21 | CSc1ccc(-c2cc3ncn([C@H](C)[C@](O)(Cn4cncn4)c4ccc(F)cc4F)c(=O)c3s2)cc1 | 0 | 30 | 5.5 (≈ 10.5 µM) | > 80 |  | 
22 | C[C@@H](NC(=O)c1cnn(-c2ccc(Cl)cc2)c1C(F)(F)F)[C@](O)(Cn1cncn1)c1ccc(F)cc1F | 50 | 100 | 1.2 (≈ 2.22 µM) | 7.1 (≈ 13.1 µM) |  | 
23 | C[C@@H](NC(=O)c1cccc(-c2ccc(Cl)cc2)c1)[C@](O)(Cn1cncn1)c1ccc(F)cc1F |  |  | 0.3 (≈ 0.621 µM) | > 80 | 40 | 0
24 | C[C@@H](n1cnc2cc(-c3ccc([N+](=O)[O-])cc3)sc2c1=O)[C@](O)(Cn1cncn1)c1ccc(F)cc1F | 90 | 100 | 5.9 (≈ 11.2 µM) | > 80 |  | 
25 | Cc1c(C(=O)N[C@H](C)[C@](O)(Cn2cncn2)c2ccc(F)cc2F)cnn1-c1ccc(C(F)(F)F)cc1 | 80 | 100 | 1.7 (≈ 3.27 µM) | 13 (≈ 25 µM) |  | 
26 | Cc1cc(-c2ccc(C#N)cc2)sc1C(=O)N[C@H](C)[C@](O)(Cn1cncn1)c1ccc(F)cc1F |  |  | 0.7 (≈ 1.42 µM) | 8.9 (≈ 18 µM) | 100 | 70
27 | C[C@@H](NC(=O)c1cnc(-c2ccc(Cl)cc2)s1)[C@](O)(Cn1cncn1)c1ccc(F)cc1F |  |  | 0.7 (≈ 1.43 µM) | 6.3 (≈ 12.9 µM) | 100 | 100
28 | C[C@@H](NC(=O)c1sc(-c2ccc(C#N)cc2)nc1C(F)(F)F)[C@](O)(Cn1cncn1)c1ccc(F)cc1F |  |  | 2.9 (≈ 5.29 µM) | 28 (≈ 51 µM) | 100 | <50
29 | Cc1cc(-c2ccc(Cl)cc2)sc1C(=O)N[C@H](C)[C@](O)(Cn1cncn1)c1ccc(F)cc1F |  |  | 0.3 (≈ 0.596 µM) | 0.7 (≈ 1.39 µM) | 100 | 20
30 | C[C@@H](NC(=O)c1ccn(-c2ccc(Cl)cc2)c1)[C@](O)(Cn1cncn1)c1ccc(F)cc1F |  |  | 1.2 (≈ 2.54 µM) | 17 (≈ 36 µM) | 0 | 0
31 | Cc1nc(-c2ccc(Cl)cc2)n(C)c1C(=O)N[C@H](C)[C@](O)(Cn1cncn1)c1ccc(F)cc1F |  |  | 2.6 (≈ 5.19 µM) | 18 (≈ 35.9 µM) | 100 | 0
32 | Cc1nc(-c2ccc(C#N)cc2)sc1C(=O)N(C)[C@H](C)[C@](O)(Cn1cncn1)c1ccc(F)cc1F |  |  | 0.8 (≈ 1.57 µM) | 4.5 (≈ 8.85 µM) | 100 | 100
33 | Cc1nc(S(=O)(=O)c2ccc(Cl)cc2)sc1C(=O)N[C@H](C)[C@](O)(Cn1cncn1)c1ccc(F)cc1F |  |  | 7.6 (≈ 13.4 µM) | > 80 | 0 | 0
34 | Cc1nc(-c2sc(-c3ccc(Cl)cc3)nc2C)sc1C(=O)N[C@H](C)[C@](O)(Cn1cncn1)c1ccc(F)cc1F |  |  | 1.8 (≈ 2.99 µM) | > 80 | 10 | 0
